Measured values reported in ChEMBL document CHEMBL4619736, “Direct modifications of the cyclic peptide Polymyxin B leading to analogues with enhanced in vitro antibacterial activity” (Bioorg Med Chem Lett, 2020).
In brackets after ≈: the same amount, converted by molar mass. Numbered stars: 1 amine (or outer) side, 2 acyl side, 3 side chain; on linkers, the order of the positions; unused ones are H or OH. Bridge positions count the residues as written; N and C are the ends. Square brackets hold non-standard residues; d marks the D form. Peptide text beside a SMILES is read from it. * marks the point of attachment. X2 = O=C([C@@H](Cc1ccc(-c2ccncc2)cc1)N[*:1])[*:2]; GABA(3R-Bn) = O=C(C[C@H](CN[*:1])Cc1ccccc1)[*:2]; X1 = CC[C@H](C)CCCCC(=O)*; Dab = NCC[C@H](N)C(=O)O; Dap = NC[C@H](N)C(=O)O

How the values were obtained:
Escherichia coli [1] = assay: Antibacterial activity against Escherichia coli ATCC 25922 by CLSI based broth microdilution method; assay type: functional
In short: (§1)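 Broth microdilution MIC per CLSI guidelines (M07-A9) in cation-adjusted Mueller-Hinton broth; panel of Gram-negative strains including clinical isolates with reduced polymyxin B susceptibility.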

Escherichia coli [2] = assay: Antibacterial activity against Escherichia coli IHMA 940398 by CLSI based broth microdilution method; assay type: functional; in short: as §1
Klebsiella pneumoniae [3] = assay: Antibacterial activity against Klebsiella pneumoniae ATCC 4352 by CLSI based broth microdilution method; assay type: functional; in short: as §1
Klebsiella pneumoniae [4] = assay: Antibacterial activity against Klebsiella pneumoniae IHMA 652780 by CLSI based broth microdilution method; assay type: functional; in short: as §1
Pseudomonas aeruginosa [5] = assay: Antibacterial activity against Pseudomonas aeruginosa ATCC 27853 by CLSI based broth microdilution method; assay type: functional; in short: as §1
Pseudomonas aeruginosa [6] = assay: Antibacterial activity against Pseudomonas aeruginosa IHMA 517175 by CLSI based broth microdilution method; assay type: functional; in short: as §1
Acinetobacter baumannii [7] = assay: Antibacterial activity against Acinetobacter baumannii NCTC 13424 by CLSI based broth microdilution method; assay type: functional; in short: as §1
Acinetobacter baumannii [8] = assay: Antibacterial activity against Acinetobacter baumannii IHMA 863866 by CLSI based broth microdilution method; assay type: functional; in short: as §1
[9] = Ratio of test compound IC50 to polymyxin B IC50 for cytotoxicity against human HK2 cells incubated for 24 hrs by resazurin blue dye based assay; assay type: cell-based; settings: HK-2 cells, read-out: Ratio IC50
In short: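 Confluent monolayers of human proximal tubule epithelial HK-2 cells exposed to compound for 24h at 37°C, 5% CO2; top concentration 1,000 or 3,000 μg/mL, semi-log dilutions, 9 points. Viability read with resazurin blue; log-concentration dose-response fit with bottom constrained to zero gives IC50, expressed relative to polymyxin B IC50 run in the same experiment.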

| SMILES | MIC (Escherichia coli [1]) [µg/mL] | MIC (Escherichia coli [2]) [µg/mL] | MIC (Klebsiella pneumoniae [3]) [µg/mL] | MIC (Klebsiella pneumoniae [4]) [µg/mL] | MIC (Pseudomonas aeruginosa [5]) [µg/mL] | MIC (Pseudomonas aeruginosa [6]) [µg/mL] | MIC (Acinetobacter baumannii [7]) [µg/mL] | MIC (Acinetobacter baumannii [8]) [µg/mL] | selectivity ratio at 24 h [9] |
| --- | --- | --- | --- | --- | --- | --- | --- | --- | --- |
| CC[C@H](C)CCCCC(=O)N[C@@H](CCN)C(=O)N[C@H](C(=O)N[C@@H](CCN)C(=O)N[C@H]1CCNC(=O)[C@H]([C@@H](C)O)NC(=O)[C@H](CCN)NC(=O)[C@H](CCN)NC(=O)[C@H](CC(C)C)NC(=O)[C@@H](Cc2ccc(Br)cc2)NC(=O)[C@H](CCN)NC1=O)[C@@H](C)O | 0.5 (≈ 0.39 µM) | 4 (≈ 3.12 µM) | 0.5 (≈ 0.39 µM) | 0.5 (≈ 0.39 µM) | 0.5 (≈ 0.39 µM) | 2 (≈ 1.56 µM) | 0.5 (≈ 0.39 µM) | 4 (≈ 3.12 µM) |  |
| CC(C)C[C@@H]1NC(=O)[C@@H](Cc2ccccc2)NC(=O)[C@H](CCN)NC(=O)[C@@H](NC(=O)[C@H](CN)NC(=O)[C@@H](NC(=O)[C@@H]2CNCCN2CC(C)C)[C@@H](C)O)CCNC(=O)[C@H]([C@@H](C)O)NC(=O)[C@H](CCN)NC(=O)[C@H](CCN)NC1=O | 0.25 (≈ 0.224 µM) | 32 (≈ 28.6 µM) | 0.25 (≈ 0.224 µM) | 16 (≈ 14.3 µM) | 0.5 (≈ 0.447 µM) | 32 (≈ 28.6 µM) | 0.5 (≈ 0.447 µM) | > 64 | 16.6 |
| CC(C)C[C@@H]1NC(=O)[C@@H](CC2CCCCC2)NC(=O)[C@H](CCN)NC(=O)[C@@H](NC(=O)[C@H](CCN)NC(=O)[C@@H](NC(=O)C[C@H](CN)Cc2ccccc2)[C@@H](C)O)CCNC(=O)[C@H]([C@@H](C)O)NC(=O)[C@H](CCN)NC(=O)[C@H](CCN)NC1=O | 0.125 (≈ 0.109 µM) | 32 (≈ 28 µM) |  | 4 (≈ 3.5 µM) | 0.25 (≈ 0.218 µM) | 8 (≈ 6.99 µM) | 0.06 (≈ 0.0524 µM) | 64 (≈ 55.9 µM) | 2.4 |
| CC[C@H](C)CCCCC(=O)N[C@@H](CCN)C(=O)N[C@H](C(=O)N[C@@H](CCN)C(=O)N[C@H]1CCNC(=O)[C@H]([C@@H](C)O)NC(=O)[C@H](CCN)NC(=O)[C@H](CCN)NC(=O)[C@H](CC(C)C)NC(=O)[C@@H](Cc2ccc(-c3ccccc3)cc2)NC(=O)[C@H](CCN)NC1=O)[C@@H](C)O | 1 (≈ 0.781 µM) | 8 (≈ 6.25 µM) | 0.5 (≈ 0.391 µM) | 0.5 (≈ 0.391 µM) | 1 (≈ 0.781 µM) | 2 (≈ 1.56 µM) | 1 (≈ 0.781 µM) | 16 (≈ 12.5 µM) | 0.14 |
| CC(C)C[C@@H]1NC(=O)[C@@H](CC2CCCCC2)NC(=O)[C@H](CCN)NC(=O)[C@@H](NC(=O)[C@H](CN)NC(=O)[C@@H](NC(=O)C[C@H](CN)Cc2ccccc2)[C@@H](C)O)CCNC(=O)[C@H]([C@@H](C)O)NC(=O)[C@H](CCN)NC(=O)[C@H](CCN)NC1=O | 0.25 (≈ 0.221 µM) | 16 (≈ 14.2 µM) | 0.06 (≈ 0.0531 µM) | 4 (≈ 3.54 µM) | 0.25 (≈ 0.221 µM) | 4 (≈ 3.54 µM) | 0.125 (≈ 0.111 µM) | 64 (≈ 56.6 µM) | 5.2 |
| CC[C@H](C)CCCCC(=O)N[C@@H](CCN)C(=O)N[C@H](C(=O)N[C@@H](CCN)C(=O)N[C@H]1CCNC(=O)[C@H]([C@@H](C)O)NC(=O)[C@H](CCN)NC(=O)[C@H](CCN)NC(=O)[C@H](CC(C)C)NC(=O)[C@@H](CC2CCCCC2)NC(=O)[C@H](CCN)NC1=O)[C@@H](C)O | 0.5 (≈ 0.413 µM) | 8 (≈ 6.61 µM) | 0.5 (≈ 0.413 µM) | 1 (≈ 0.827 µM) | 1 (≈ 0.827 µM) | 4 (≈ 3.31 µM) | 0.5 (≈ 0.413 µM) | 32 (≈ 26.5 µM) |  |
| CC(C)C[C@@H]1CNC[C@@H](C(=O)N[C@H](C(=O)N[C@@H](CN)C(=O)N[C@H]2CCNC(=O)[C@H]([C@@H](C)O)NC(=O)[C@H](CCN)NC(=O)[C@H](CCN)NC(=O)[C@H](CC(C)C)NC(=O)[C@@H](Cc3ccc(-c4ccccc4)cc3)NC(=O)[C@H](CCN)NC2=O)[C@@H](C)O)C1 | 0.25 (≈ 0.21 µM) | 2 (≈ 1.68 µM) | 0.25 (≈ 0.21 µM) | 0.5 (≈ 0.419 µM) | 0.5 (≈ 0.419 µM) | 1 (≈ 0.839 µM) | 0.25 (≈ 0.21 µM) | 0.5 (≈ 0.419 µM) | 1.2 |
| CC(C)C[C@@H]1NC(=O)[C@@H](Cc2ccc(-c3ccccc3)cc2)NC(=O)[C@H](CCN)NC(=O)[C@@H](NC(=O)[C@H](CN)NC(=O)[C@@H](NC(=O)[C@@H]2CNCCN2CC(C)C)[C@@H](C)O)CCNC(=O)[C@H]([C@@H](C)O)NC(=O)[C@H](CCN)NC(=O)[C@H](CCN)NC1=O | 0.125 (≈ 0.105 µM) | 8 (≈ 6.7 µM) | 0.25 (≈ 0.209 µM) | 0.5 (≈ 0.419 µM) | 0.5 (≈ 0.419 µM) | 4 (≈ 3.35 µM) | 0.125 (≈ 0.105 µM) | 4 (≈ 3.35 µM) | 2.4 |
| CC(C)C[C@@H]1NC(=O)[C@@H](Cc2ccccc2)NC(=O)[C@H](CCN)NC(=O)[C@@H](NC(=O)[C@H](CN)NC(=O)[C@@H](NC(=O)C[C@H](CN)C2CCCCC2)[C@@H](C)O)CCNC(=O)[C@H]([C@@H](C)O)NC(=O)[C@H](CCN)NC(=O)[C@H](CCN)NC1=O | 0.06 (≈ 0.0537 µM) | 16 (≈ 14.3 µM) | 0.125 (≈ 0.112 µM) | 4 (≈ 3.58 µM) | 0.06 (≈ 0.0537 µM) | 8 (≈ 7.17 µM) | 0.25 (≈ 0.224 µM) | > 64 | 6.9 |
| CC(C)C[C@@H]1NC(=O)[C@@H](CC2CCCCC2)NC(=O)[C@H](CCN)NC(=O)[C@@H](NC(=O)[C@H](CN)NC(=O)[C@@H](NC(=O)C[C@H](CN)C2CCCCC2)[C@@H](C)O)CCNC(=O)[C@H]([C@@H](C)O)NC(=O)[C@H](CCN)NC(=O)[C@H](CCN)NC1=O | 0.5 (≈ 0.445 µM) | 8 (≈ 7.13 µM) |  | 2 (≈ 1.78 µM) | 0.5 (≈ 0.445 µM) | 2 (≈ 1.78 µM) | 0.125 (≈ 0.111 µM) | 32 (≈ 28.5 µM) |  |
| CC[C@H](C)CCCCC(=O)N[C@@H](CCN)C(=O)N[C@H](C(=O)N[C@@H](CCN)C(=O)N[C@H]1CCNC(=O)[C@H]([C@@H](C)O)NC(=O)[C@H](CCN)NC(=O)[C@H](CCN)NC(=O)[C@H](CC(C)C)NC(=O)[C@@H](Cc2ccc(-c3ccncc3)cc2)NC(=O)[C@H](CCN)NC1=O)[C@@H](C)O (X1-[Dab]T[Dab][Dab][Dab][X2]L[Dab][Dab]T; lactam 4-C) | 1 (≈ 0.781 µM) | 32 (≈ 25 µM) | 1 (≈ 0.781 µM) |  | 1 (≈ 0.781 µM) | 32 (≈ 25 µM) | 2 (≈ 1.56 µM) |  | 0.7 |
| CC[C@H](C)CCCCC(=O)N[C@@H](CCN)C(=O)N[C@H](C(=O)N[C@@H](CCN)C(=O)N[C@H]1CCNC(=O)[C@H]([C@@H](C)O)NC(=O)[C@H](CCN)NC(=O)[C@H](CCN)NC(=O)[C@H](CC(C)C)NC(=O)[C@@H](Cc2ccccc2)NC(=O)[C@H](CCN)NC1=O)[C@@H](C)O (X1-[Dab]T[Dab][Dab][Dab][dF]L[Dab][Dab]T; lactam 4-C) | 0.25 (≈ 0.208 µM) | 16 (≈ 13.3 µM) | 0.125 (≈ 0.104 µM) | 4 (≈ 3.32 µM) | 0.5 (≈ 0.415 µM) | 8 (≈ 6.65 µM) | 0.25 (≈ 0.208 µM) | 32 (≈ 26.6 µM) | 1 |
| CC(C)C[C@@H]1NC(=O)[C@@H](Cc2ccccc2)NC(=O)[C@H](CCN)NC(=O)[C@@H](NC(=O)[C@H](CN)NC(=O)[C@@H](NC(=O)C[C@H](CN)Cc2ccccc2)[C@@H](C)O)CCNC(=O)[C@H]([C@@H](C)O)NC(=O)[C@H](CCN)NC(=O)[C@H](CCN)NC1=O ({GABA(3R-Bn)}-T[Dap][Dab][Dab][dF]L[Dab][Dab]T; lactam 3-C) | 0.25 (≈ 0.222 µM) | 32 (≈ 28.5 µM) | 0.125 (≈ 0.111 µM) |  | 0.125 (≈ 0.111 µM) | 8 (≈ 7.12 µM) | 0.125 (≈ 0.111 µM) | > 64 | 12 |
